# Measurements from ChEMBL document CHEMBL3758120, “Synthesis and Mechanism Studies of 1,3-Benzoazolyl Substituted Pyrrolo[2,3-b]pyrazine Derivatives as Nonintercalative Topoisomerase II Catalytic Inhibitors” (J Med Chem, 2016).
# The source made the active and inactive calls. No cut-off for these calls is given here.
# Columns and labels:
# HeLa = assay: Antiproliferative activity against human HeLa cells after 48 hrs by MTT assay; type: functional, cell-based
# Procedure, shortened: (§1)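 Cells seeded at 5000 per well and left overnight, then exposed to increasing concentrations (0-50 μM) for 48 h. […] HL-60/MX2 is a mitoxantrone-selected HL-60 derivative with reduced Topo IIα/β.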
# Raji = assay: Antiproliferative activity against human Raji cells after 48 hrs by MTT assay; type: functional, cell-based; procedure, shortened: as §1
# [1] = target: T1, DNA topoisomerase 1 (Homo sapiens) (UniProt P11387); assay: Inhibition of recombinant human topoisomerase 1-mediated relaxation of supercoiled pBR322 DNA at 50 uM incubated for 30 mins by agarose gel electrophoresis
# T1 sequence (whole entry): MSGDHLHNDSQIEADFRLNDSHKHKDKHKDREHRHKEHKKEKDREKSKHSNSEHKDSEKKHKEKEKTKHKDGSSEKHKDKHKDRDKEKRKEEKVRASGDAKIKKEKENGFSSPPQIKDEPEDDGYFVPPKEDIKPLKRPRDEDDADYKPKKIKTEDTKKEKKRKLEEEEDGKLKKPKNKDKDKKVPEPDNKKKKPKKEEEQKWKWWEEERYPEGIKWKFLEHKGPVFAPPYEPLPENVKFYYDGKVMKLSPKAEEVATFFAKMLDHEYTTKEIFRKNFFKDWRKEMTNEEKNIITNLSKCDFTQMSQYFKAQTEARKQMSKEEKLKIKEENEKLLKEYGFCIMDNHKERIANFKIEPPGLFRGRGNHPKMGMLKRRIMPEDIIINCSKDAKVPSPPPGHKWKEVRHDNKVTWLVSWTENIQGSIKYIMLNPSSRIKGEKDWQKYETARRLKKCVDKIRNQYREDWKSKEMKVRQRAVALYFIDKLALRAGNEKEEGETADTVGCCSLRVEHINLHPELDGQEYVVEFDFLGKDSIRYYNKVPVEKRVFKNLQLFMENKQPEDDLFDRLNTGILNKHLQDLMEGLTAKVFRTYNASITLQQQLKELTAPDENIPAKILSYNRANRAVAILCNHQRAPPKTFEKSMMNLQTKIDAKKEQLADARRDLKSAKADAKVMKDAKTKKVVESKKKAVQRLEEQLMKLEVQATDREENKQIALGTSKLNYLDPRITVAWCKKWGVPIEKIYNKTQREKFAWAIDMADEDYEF
# Procedure, shortened: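 Supercoiled pBR322 relaxed by Topo I with compound, incubated 30 min at 37 °C, stopped with 1% SDS dye, run on 1% agarose 1 h at 90 V in TAE, stained and imaged under UV; camptothecin as reference.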
# HEK293 = assay: Cytotoxicity against HEK293 cells after 48 hrs by MTT assay; type: cell-based; details: Homo sapiens, HEK293, 48 h
# [2] = target: T2, DNA topoisomerase 2-alpha (Homo sapiens, UniProt P11388); assay: Inhibition of purified human topoisomerase 2-mediated relaxation of supercoiled pBR322 DNA at 50 uM incubated for 30 mins by agarose gel electrophoresis
# Procedure, shortened: (§2)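 Reactions contained 0.2 μg supercoiled pBR322 in 50 mM Tris-HCl pH 8.0, 150 mM NaCl, 10 mM MgCl2, 0.5 mM DTT, 30 μg/ml BSA, normally 2 mM ATP (1, 2 or 4 mM in ATP-competition runs). Started with 1 U human Topo II, 30 min at 37 °C, stopped with sarcosyl buffer, run on 1% agarose 1.5 h at 75 V, gel-stained and imaged under UV.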
# [3] = Antiproliferative activity against human HL60 cells after 48 hrs by MTT assay; type: functional, cell-based; details: HL-60, 48 h; procedure, shortened: as §1
# K562 = assay: Antiproliferative activity against human K562 cells after 48 hrs by MTT assay; type: functional, cell-based; details: K562, 48 h; procedure, shortened: as §1
# [4] = Antiproliferative activity against human MDA-MB-201 cells after 48 hrs by MTT assay; type: functional, cell-based; procedure, shortened: as §1
# A549 = assay: Antiproliferative activity against human A549 cells after 48 hrs by MTT assay; type: functional, cell-based; details: A549, 48 h; procedure, shortened: as §1
# [5] = Antiproliferative activity against human HL60/MX2 cells after 48 hrs by MTT assay; type: functional, cell-based; details: HL60/MX2, 48 h; procedure, shortened: as §1
# HL-60 = assay: Resistance index, ratio of IC50 for human HL60/MX2 cells to IC50 for HL60 cells; type: functional
# Procedure, shortened: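 Resistance index calculated as MTT-derived IC50 (48 h exposure, 0-50 μM, A570 readout) in HL-60/MX2 divided by IC50 in parental HL-60.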
# Escherichia coli = assay: Binding affinity to Escherichia coli pBR322 DNA assessed as intercalation of pBR322 DNA at 0.1 to 100 uM by fluorescence based ethidium bromide displacement assay
# Procedure, shortened: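 Increasing concentrations added to 20 nM pBR322 plasmid with 2.5 μM ethidium bromide in 10 mM HEPES pH 7.9, 100 mM KCl, 5 mM MgCl2, 0.1 mM EDTA. Fluorescence emission spectra recorded (excitation 510 nm, emission max 595 nm) at each concentration; mAMSA used as intercalating reference.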
# [6] = target: T2, DNA topoisomerase 2-alpha; assay: Inhibition of purified human topoisomerase 2-mediated relaxation of supercoiled pBR322 DNA at 20 uM incubated for 30 mins by agarose gel electrophoresis; procedure, shortened: as §2
# T2 sequence (P11388 whole entry): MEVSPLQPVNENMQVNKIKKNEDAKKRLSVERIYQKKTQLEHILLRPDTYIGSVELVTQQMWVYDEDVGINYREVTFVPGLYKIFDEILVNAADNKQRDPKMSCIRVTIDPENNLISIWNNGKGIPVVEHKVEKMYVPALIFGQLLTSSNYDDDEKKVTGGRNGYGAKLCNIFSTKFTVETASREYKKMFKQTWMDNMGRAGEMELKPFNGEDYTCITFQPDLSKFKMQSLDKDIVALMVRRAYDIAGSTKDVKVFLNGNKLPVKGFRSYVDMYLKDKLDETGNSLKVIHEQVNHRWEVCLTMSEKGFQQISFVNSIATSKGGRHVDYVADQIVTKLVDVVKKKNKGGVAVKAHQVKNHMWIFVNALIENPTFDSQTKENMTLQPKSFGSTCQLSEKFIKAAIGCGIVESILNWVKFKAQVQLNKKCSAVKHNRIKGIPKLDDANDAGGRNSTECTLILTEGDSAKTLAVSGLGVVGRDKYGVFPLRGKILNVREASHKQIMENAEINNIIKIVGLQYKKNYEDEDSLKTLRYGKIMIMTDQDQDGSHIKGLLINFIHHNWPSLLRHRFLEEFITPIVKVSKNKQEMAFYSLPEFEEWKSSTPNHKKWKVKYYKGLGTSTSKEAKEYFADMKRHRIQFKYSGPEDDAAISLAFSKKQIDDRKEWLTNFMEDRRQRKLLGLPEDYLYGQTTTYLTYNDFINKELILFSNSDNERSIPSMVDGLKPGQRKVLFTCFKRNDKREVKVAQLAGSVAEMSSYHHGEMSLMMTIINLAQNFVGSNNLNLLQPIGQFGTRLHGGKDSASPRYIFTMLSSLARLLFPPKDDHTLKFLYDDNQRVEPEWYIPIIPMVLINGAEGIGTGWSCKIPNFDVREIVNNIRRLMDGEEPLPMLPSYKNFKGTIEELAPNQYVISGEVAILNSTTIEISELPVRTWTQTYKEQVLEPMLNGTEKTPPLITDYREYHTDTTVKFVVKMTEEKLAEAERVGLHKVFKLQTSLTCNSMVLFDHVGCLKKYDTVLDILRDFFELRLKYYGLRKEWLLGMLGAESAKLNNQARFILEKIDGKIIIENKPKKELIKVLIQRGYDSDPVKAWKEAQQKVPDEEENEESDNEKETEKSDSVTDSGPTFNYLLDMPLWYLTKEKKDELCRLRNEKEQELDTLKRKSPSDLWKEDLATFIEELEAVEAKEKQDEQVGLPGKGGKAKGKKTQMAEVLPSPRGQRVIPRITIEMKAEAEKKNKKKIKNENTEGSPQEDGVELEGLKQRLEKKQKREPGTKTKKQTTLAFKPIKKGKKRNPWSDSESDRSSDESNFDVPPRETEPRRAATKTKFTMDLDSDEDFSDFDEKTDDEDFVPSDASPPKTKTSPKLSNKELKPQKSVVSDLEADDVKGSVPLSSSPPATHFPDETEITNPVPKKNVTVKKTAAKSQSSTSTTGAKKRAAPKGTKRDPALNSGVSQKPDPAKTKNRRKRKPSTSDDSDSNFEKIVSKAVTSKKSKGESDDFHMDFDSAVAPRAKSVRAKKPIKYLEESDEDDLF
IC50 (HeLa) [µM],IC50 (Raji) [µM],inhibition [1],inhibition [2],IC50 (K562) [µM],IC50 (A549) [µM],inhibition (Escherichia coli),inhibition [6],Structure (SMILES),IC50 (HEK293) [µM],IC50 [3] [µM],IC50 [4] [µM],IC50 [5] [µM],Ratio IC50 (HL-60)
,,,,,,Active,,COc1cc(NS(C)(=O)=O)ccc1Nc1c2ccccc2nc2ccccc12,,,,,
1.95,9.2,,,1.38,5.47,,Active,CN(C)CCCCn1c(N)c(-c2nc3ccccc3o2)c2nc(C#N)c(C#N)nc21,6.24,0.64,6.13,0.96,1.5
11.2,1.94,,,5.9,7.17,,Active,CN(C)CCCn1c(N)c(-c2nc3ccccc3o2)c2nc(C#N)c(C#N)nc21,5.88,0.39,5.64,1.31,3.3
0.72,2.99,,,1.8,8.87,,Active,CN(C)CCCn1c(N)c(-c2nc3ccccc3s2)c2nc(C#N)c(C#N)nc21,4.29,0.51,2.93,1.31,2.5
25.9,1.23,inactive,,1.73,10.4,,Active,CN(C)CCCn1c(N)c(-c2nc3ccccc3[nH]2)c2nc(C#N)c(C#N)nc21,8.36,0.87,1.82,2.39,2.7
8.88,8.32,inactive,inactive,6.34,> 50,,,CN(C)CCn1c(N)c(-c2nc3ccccc3[nH]2)c2nc(C#N)c(C#N)nc21,9.73,2.22,43.5,3.78,1.7
18.7,10.1,,,1.33,35.8,,Active,CN(C)CCCCn1c(N)c(-c2nc3ccccc3s2)c2nc(C#N)c(C#N)nc21,5.31,0.83,2.74,2.14,2.6
4.32,0.94,,,3.56,11.7,,Active,CN(C)CCCn1c(N)c(-c2nc3ccccc3n2C)c2nc(C#N)c(C#N)nc21,8.41,2.12,3.67,11.3,5.3

# The next lines start with the compound.
Structure (SMILES),IC50 (HeLa) [µM],IC50 (Raji) [µM],inhibition [1],inhibition [2],IC50 (K562) [µM],IC50 (A549) [µM],inhibition (Escherichia coli),inhibition [6],IC50 (HEK293) [µM],IC50 [3] [µM],IC50 [4] [µM],IC50 [5] [µM],Ratio IC50 (HL-60)
N#Cc1nc2c(-c3nc4ccccc4[nH]3)c(N)n(CCCN3CCCCC3)c2nc1C#N,6.68,3.38,inactive,inactive,3.46,6.11,,,6.72,1.68,6.23,1.01,0.6
CCN(CC)CCCCn1c(N)c(-c2nc3ccccc3n2C)c2nc(C#N)c(C#N)nc21,1.61,0.92,,,1.01,1.72,,Active,3.16,0.7,2.89,1.73,2.5
CCN(CC)CCCCn1c(N)c(-c2nc3ccccc3o2)c2nc(C#N)c(C#N)nc21,6.42,2.61,,,1.98,9.39,,Active,3.96,0.45,2.71,1.72,3.8
CCN(CC)CCCn1c(N)c(-c2nc3ccccc3[nH]2)c2nc(C#N)c(C#N)nc21,3.15,1.87,inactive,,1.8,25.3,,Active,7.87,0.73,28.9,1.82,2.5
CN(C)CCCCn1c(-c2c(N)n(C)c3nc(C#N)c(C#N)nc23)nc2ccccc21,10.1,1.07,,,11.3,11.2,,Active,7.13,2.27,6.48,2.81,1.2
CCN(CC)CCn1c(N)c(-c2nc3ccccc3[nH]2)c2nc(C#N)c(C#N)nc21,11.6,8.95,inactive,inactive,2.49,> 50,,,12.2,1.88,25.4,7.15,3.8
CCN(CC)CCCn1c(N)c(-c2nc3ccccc3n2C)c2nc(C#N)c(C#N)nc21,12.4,2.22,,,3.27,10.7,,Active,7.24,2.81,6.75,4.47,1.6
CN1CCN(CCCn2c(N)c(-c3nc4ccccc4[nH]3)c3nc(C#N)c(C#N)nc32)CC1,15.6,2.62,inactive,inactive,1.26,5.75,,,6.26,0.75,4.52,3.32,4.4
CN1CCN(CCn2c(N)c(-c3nc4ccccc4[nH]3)c3nc(C#N)c(C#N)nc32)CC1,> 50,> 50,inactive,,6.55,40.5,,,10.9,4.3,9.11,6.49,1.5
CN(C)CCCCn1c(N)c(-c2nc3ccccc3n2C)c2nc(C#N)c(C#N)nc21,0.46,0.32,,,1.45,6.15,,Active,3.87,0.74,1.79,2.58,3.5
CCCCn1c(N)c(-c2nc3ccccc3[nH]2)c2nc(C#N)c(C#N)nc21,> 50,> 50,inactive,inactive,> 50,> 50,,,> 50,> 50,> 50,> 50,
CCN(CC)CCCCn1c(-c2c(N)n(C)c3nc(C#N)c(C#N)nc23)nc2ccccc21,11.8,0.6,,,3.18,13.1,,Active,8.82,2.86,6.95,3.92,1.3
